Test results taken from ChEMBL document CHEMBL1141125, “Heteroaryl-substituted naphthalenes and structurally modified derivatives: selective inhibitors of CYP11B2 for the treatment of congestive heart failure and myocardial fibrosis” (J Med Chem, 2005).
pIC50: −log10 of the molar value. In brackets after ≈: the same amount, converted by molar mass.

Assays:
[1] = target: T1, Cytochrome P450 11B2, mitochondrial (Homo sapiens, UniProt P19099); assay: Percent inhibition against human cytochrome P450 11B2 expressed in fission yeast, incubated with [14C]deoxycorticosterone; design: concentration or dose not given beside the values
T1 sequence (P19099 whole entry): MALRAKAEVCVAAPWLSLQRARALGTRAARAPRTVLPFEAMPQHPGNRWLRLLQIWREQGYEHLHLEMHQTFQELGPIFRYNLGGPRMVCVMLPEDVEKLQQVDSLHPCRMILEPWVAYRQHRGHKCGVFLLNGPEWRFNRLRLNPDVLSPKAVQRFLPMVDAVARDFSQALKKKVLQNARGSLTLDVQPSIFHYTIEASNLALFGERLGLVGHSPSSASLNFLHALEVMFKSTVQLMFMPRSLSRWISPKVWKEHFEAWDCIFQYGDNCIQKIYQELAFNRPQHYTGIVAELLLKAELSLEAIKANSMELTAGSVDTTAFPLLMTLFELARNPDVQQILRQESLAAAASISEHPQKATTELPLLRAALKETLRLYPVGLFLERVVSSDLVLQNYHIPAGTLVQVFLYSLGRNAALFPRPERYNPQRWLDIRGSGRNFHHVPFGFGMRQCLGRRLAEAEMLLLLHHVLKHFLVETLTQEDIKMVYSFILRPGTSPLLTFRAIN

[2] = Solubility calculated with ACD/I-lab at pH 7.4; settings: read-out: S
[3] = target: T2, Steroid 17-alpha-hydroxylase/17,20 lyase (Homo sapiens, UniProt P05093); assay: Percent inhibition against recombinant human cytochrome P450 17A1 using progesterone; design: concentration or dose not given beside the values
T2 sequence (P05093 whole entry): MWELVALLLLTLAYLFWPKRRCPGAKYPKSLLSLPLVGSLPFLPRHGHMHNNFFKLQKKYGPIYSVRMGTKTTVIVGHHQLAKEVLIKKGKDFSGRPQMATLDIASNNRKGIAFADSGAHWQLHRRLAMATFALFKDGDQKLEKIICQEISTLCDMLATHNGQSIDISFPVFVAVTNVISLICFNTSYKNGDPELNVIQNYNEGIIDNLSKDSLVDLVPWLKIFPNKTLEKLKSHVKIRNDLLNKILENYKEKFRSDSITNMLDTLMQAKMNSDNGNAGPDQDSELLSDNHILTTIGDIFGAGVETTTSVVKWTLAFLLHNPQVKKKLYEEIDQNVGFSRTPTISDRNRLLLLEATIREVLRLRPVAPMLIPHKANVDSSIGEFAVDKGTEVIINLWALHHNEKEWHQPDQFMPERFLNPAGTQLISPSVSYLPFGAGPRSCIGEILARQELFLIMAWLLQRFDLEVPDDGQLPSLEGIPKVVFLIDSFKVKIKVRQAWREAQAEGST

Homo sapiens = species: Homo sapiens; assay: Ratio between inhibitory concentration of cytochrome P450 11B1 to cytochrome P450 11B2
How it was run: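 Confluent V79 MZh hamster lung fibroblasts expressing human CYP11B1 or CYP11B2, in DMEM. Preincubated 60 min at 37 °C with inhibitor at three or more concentrations. [4-14C]11-deoxycorticosterone substrate, 100 nM. Incubation 120 min for CYP11B1 and 40 min for CYP11B2; controls without inhibitor. Ethyl acetate extraction, then HPTLC with phosphoimager quantification, giving IC50.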

[4] = target: T1, Cytochrome P450 11B2, mitochondrial; assay: Inhibitory concentration against human cytochrome P450 11B2 expressed in V79 MZh hamster lung fibroblasts, incubated with [14C]deoxycorticosterone
[5] = target: T3, Cytochrome P450 11B1, mitochondrial (Homo sapiens, UniProt P15538); assay: Inhibitory concentration against human cytochrome P450 11B1 expressed in V79 MZh hamster lung fibroblasts, incubated with [14C]deoxycorticosterone
T3 sequence (P15538 whole entry): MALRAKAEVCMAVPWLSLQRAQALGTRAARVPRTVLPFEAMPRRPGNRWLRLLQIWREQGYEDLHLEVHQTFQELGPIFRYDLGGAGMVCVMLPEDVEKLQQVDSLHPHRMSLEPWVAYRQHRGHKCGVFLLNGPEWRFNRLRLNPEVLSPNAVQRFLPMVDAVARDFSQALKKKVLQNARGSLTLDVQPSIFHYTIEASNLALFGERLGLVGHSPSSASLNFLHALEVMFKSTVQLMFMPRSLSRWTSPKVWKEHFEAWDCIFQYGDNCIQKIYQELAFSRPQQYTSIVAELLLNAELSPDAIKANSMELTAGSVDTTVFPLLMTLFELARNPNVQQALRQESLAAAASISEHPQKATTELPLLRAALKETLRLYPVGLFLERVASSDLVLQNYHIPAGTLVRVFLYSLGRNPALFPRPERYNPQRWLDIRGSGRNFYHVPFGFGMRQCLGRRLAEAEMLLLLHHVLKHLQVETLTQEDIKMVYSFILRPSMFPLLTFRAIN

[6] = target: T1, Cytochrome P450 11B2, mitochondrial; assay: Inhibitory concentration against human cytochrome P450 11B2 expressing in V79 MZh cells using [14C]deoxycorticosterone as substrate measured by screening assay; format: cell-based
Aromatase = target: T4, Aromatase (Homo sapiens, UniProt P11511)
T4 sequence (P11511 whole entry): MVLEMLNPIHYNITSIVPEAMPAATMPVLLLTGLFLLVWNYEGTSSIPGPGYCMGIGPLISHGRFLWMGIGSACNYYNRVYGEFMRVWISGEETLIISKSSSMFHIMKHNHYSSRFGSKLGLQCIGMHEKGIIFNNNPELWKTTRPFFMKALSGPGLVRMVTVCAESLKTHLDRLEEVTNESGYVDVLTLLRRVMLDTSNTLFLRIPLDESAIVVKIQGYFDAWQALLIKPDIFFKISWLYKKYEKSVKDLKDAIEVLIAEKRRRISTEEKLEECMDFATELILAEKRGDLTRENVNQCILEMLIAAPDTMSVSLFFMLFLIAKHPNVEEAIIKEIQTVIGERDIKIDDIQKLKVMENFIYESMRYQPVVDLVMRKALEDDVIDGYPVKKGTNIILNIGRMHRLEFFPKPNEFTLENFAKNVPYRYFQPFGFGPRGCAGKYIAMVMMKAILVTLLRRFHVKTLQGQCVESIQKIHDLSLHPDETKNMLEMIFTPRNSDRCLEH

Cytochrome P450 3A4 = Cytochrome P450 3A4 (Homo sapiens, UniProt P08684); assay: Inhibition percent against human hepatic cytochrome P450 3A4 enzyme at 50 uM concentration; no inhibition; format: ADME
Sequence of Cytochrome P450 3A4 (P08684 whole entry): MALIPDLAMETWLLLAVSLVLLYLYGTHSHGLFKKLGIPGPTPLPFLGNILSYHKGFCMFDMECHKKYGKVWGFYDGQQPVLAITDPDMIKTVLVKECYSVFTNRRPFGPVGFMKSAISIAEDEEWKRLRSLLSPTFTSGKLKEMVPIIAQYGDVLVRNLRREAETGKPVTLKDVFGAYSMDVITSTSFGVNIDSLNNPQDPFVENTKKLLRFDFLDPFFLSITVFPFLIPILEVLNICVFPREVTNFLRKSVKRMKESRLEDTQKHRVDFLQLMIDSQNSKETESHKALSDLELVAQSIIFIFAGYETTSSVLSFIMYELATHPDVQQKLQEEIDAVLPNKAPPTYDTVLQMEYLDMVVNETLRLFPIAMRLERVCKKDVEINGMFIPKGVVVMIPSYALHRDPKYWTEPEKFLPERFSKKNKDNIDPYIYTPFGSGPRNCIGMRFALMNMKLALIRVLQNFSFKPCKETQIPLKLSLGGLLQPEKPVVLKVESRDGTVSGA

Cytochrome P450 2D6 = Cytochrome P450 2D6 (Homo sapiens, UniProt P10635); assay: Inhibition percent against human hepatic cytochrome P450 2D6 enzyme at 20 nM concentration; no inhibition
Sequence of Cytochrome P450 2D6 (P10635 whole entry): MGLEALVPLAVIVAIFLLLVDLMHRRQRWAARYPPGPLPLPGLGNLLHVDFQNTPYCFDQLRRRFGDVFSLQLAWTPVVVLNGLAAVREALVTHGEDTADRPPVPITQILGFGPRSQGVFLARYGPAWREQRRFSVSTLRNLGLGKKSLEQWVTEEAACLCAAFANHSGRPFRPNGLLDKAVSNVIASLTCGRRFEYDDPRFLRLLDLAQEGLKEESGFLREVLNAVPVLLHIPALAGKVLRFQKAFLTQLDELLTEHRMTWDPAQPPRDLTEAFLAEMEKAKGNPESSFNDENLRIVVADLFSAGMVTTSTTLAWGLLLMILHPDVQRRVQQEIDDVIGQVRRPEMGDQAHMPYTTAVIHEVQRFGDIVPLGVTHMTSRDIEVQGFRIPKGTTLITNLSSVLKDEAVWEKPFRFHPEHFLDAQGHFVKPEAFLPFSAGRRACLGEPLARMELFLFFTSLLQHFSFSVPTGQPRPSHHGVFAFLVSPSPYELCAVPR

CYP11B1 = target: T5, CYP11B1 (Homo sapiens, UniProt P15538); assay: Inhibitory concentration against human cytochrome P450 11B1 expressed in V79 MZh hamster lung fibroblasts, incubated with [14C]deoxycorticosterone; settings: human, V79 MZh hamster lung fibroblasts expressing human CYP11B1, probe [14C]deoxycorticosterone
T5 sequence (P15538 whole entry): T3 sequence (P15538 whole entry)

## c1cncc(-c2cnc3ccccc3n2)c1
[1]
  Inhibition: 13%

## COc1ccc2cc(-c3cccnc3)ccc2c1
[2]
  solubility: 79 µM (≈ 18.6 µg/mL)
[3]
  Inhibition: 72%

## COC(=O)c1ccc2cc(-c3cccnc3)ccc2c1
Homo sapiens
  Selectivity factor: 145
[1]
  Inhibition: 74%
[4]
  pIC50: 7.14
[2]
  solubility: 71 µM (≈ 18.7 µg/mL)

## c1ccc(COc2ccc3cc(-c4cccnc4)ccc3c2)cc1
[1]
  Inhibition: 3%

## c1ccc2ncc(-n3ccnc3)cc2c1
Homo sapiens
  Selectivity factor: 10
[1]
  Inhibition: 17%
[4]
  pIC50: 6.22
[5]
  pIC50: 5.20

## COc1ccc2c(Cl)c(-c3cccnc3)ccc2c1Cl
Homo sapiens
  Selectivity factor: 174
[2]
  solubility: 7.2 µM (≈ 2.19 µg/mL)
[5]
  pIC50: 5.31
[3]
  Inhibition: 83%

## COc1cc2ccccc2cc1-c1cccnc1
[6]
  pIC50: < 6.30
[1]
  Inhibition: 30%

## COc1ccc2cc(-c3cccnc3)ccc2c1Cl
Homo sapiens
  Selectivity factor: 192
[2]
  solubility: 7.6 µM (≈ 2.05 µg/mL)
[5]
  pIC50: 5.60

## Cn1cncc1-c1ccc2ccccc2c1
[1]
  Inhibition: 28%

## c1cncc(-c2ccc3ccccc3c2)c1
[2]
  solubility: 200 µM (≈ 41.1 µg/mL)

## c1cncc(-c2cc3ccccc3c3ccccc23)c1
[1]
  Inhibition: 27%
[5]
  pIC50: 5.12

## N#Cc1ccc2cc(-c3cccnc3)ccc2c1
Aromatase
  pIC50: < 4.44
Homo sapiens
  Selectivity factor: 238
[2]
  solubility: 160 µM (≈ 36.8 µg/mL)
[3]
  Inhibition: 73%

## COc1ccc2cc(-c3cccnc3)ccc2c1-c1cccnc1
[1]
  Inhibition: 9%

## COc1cc2ccccc2cc1-n1ccnc1
[6]
  pIC50: 7.72
Homo sapiens
  Selectivity factor: 4
[1]
  Inhibition: 87%
[4]
  pIC50: 7.72
[5]
  pIC50: 7.09

## c1ccc2cc(-n3ccnc3)ccc2c1
[6]
  pIC50: 7.41
[4]
  pIC50: 7.41
[2]
  solubility: 280 µM (≈ 54.4 µg/mL)
[5]
  pIC50: 5.88

## COc1ccc2cc(-c3cccnc3)ccc2c1Br
Homo sapiens
  Selectivity factor: 136
[2]
  solubility: 39 µM (≈ 12.3 µg/mL)
[5]
  pIC50: 5.35

## Brc1ccc2cc(-c3cccnc3)ccc2c1
Aromatase
  pIC50: < 4.44
Homo sapiens
  Selectivity factor: 196
[2]
  solubility: 1.3 µM (≈ 0.369 µg/mL)
[5]
  pIC50: 5.53

## CCCOc1ccc2cc(-c3cccnc3)ccc2c1
[1]
  Inhibition: 36%

## COc1ccc2cc(-c3ccncc3)ccc2c1
[1]
  Inhibition: 0%

## CCOc1ccc2cc(-c3cccnc3)ccc2c1
Homo sapiens
  Selectivity factor: 451
Cytochrome P450 3A4
  Inhibition: Not Active
Cytochrome P450 2D6
  Inhibition: Not Active
[5]
  pIC50: 5.27

## c1ccc2cc(-c3cnc[nH]3)ccc2c1
Homo sapiens
  Selectivity factor: 0.7
[1]
  Inhibition: 41%
[4]
  pIC50: 6.53
CYP11B1
  pIC50: 6.68

## c1ccc2cc(-c3cnco3)ccc2c1
Homo sapiens
  Selectivity factor: 66
[1]
  Inhibition: 11%
[4]
  pIC50: 7.92

## COc1ccc2ccc(-c3cccnc3)c(Cl)c2c1
Aromatase
  pIC50: < 4.44
Homo sapiens
  Selectivity factor: 94
[2]
  solubility: 14 µM (≈ 3.78 µg/mL)
[5]
  pIC50: 5.56
[3]
  Inhibition: 94%

## COc1ccc2cc(-n3ccnc3)ccc2c1
[6]
  pIC50: 6.66
Homo sapiens
  Selectivity factor: 4
[1]
  Inhibition: 49%
[4]
  pIC50: 6.66
[5]
  pIC50: 6.07

## CNC(=O)c1ccc2cc(-c3cccnc3)ccc2c1
[1]
  Inhibition: 0%

## Oc1ccc2cc(-c3cccnc3)ccc2c1
[2]
  solubility: 230 µM (≈ 50.9 µg/mL)

## N#Cc1ccc(C2CCCc3cncn32)cc1 (stereo not drawn) [FADROZOLE]
[3]
  Inhibition: 5%

## NC(=O)c1ccc2cc(-c3cccnc3)ccc2c1
[1]
  Inhibition: 0%
